≈ marks a conversion by molar mass, not a printed value.
Experiments:
Type in all cases: functional
[1] = system: Escherichia coli; assay: Antibacterial activity against extended-spectrum beta-lactamase producing Escherichia coli isolate 212648 after 18 hrs by CLSI broth microdilution method; details: isolate 212648, 18 h
[2] = system: Escherichia coli; assay: Selectivity index, ratio of MIC for against extended-spectrum beta-lactamase producing Escherichia coli isolate 208687 to MIC for extended-spectrum beta-lactamase producing Escherichia coli isolate 208687 in presence of BPL
[3] = system: Escherichia coli; assay: Antibacterial activity against Escherichia coli isolate 210737 after 18 hrs by CLSI broth microdilution method; details: isolate 210737, 18 h
[4] = system: Escherichia coli; assay: Antibacterial activity against extended-spectrum beta-lactamase producing Escherichia coli isolate 208687 after 18 hrs by CLSI broth microdilution method; details: isolate 208687, 18 h
[5] = system: Escherichia coli; assay: Antibacterial activity against extended-spectrum beta-lactamase producing Escherichia coli isolate 208687 after 18 hrs in presence of BPL by CLSI broth microdilution method; details: isolate 208687, 18 h
How it was run: (§1)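 CLSI broth microdilution against clinical isolates (ESBL E. coli, KPC-2 MDR K. pneumoniae, IMP-4 MDR P. aeruginosa; five per species). Iron limitation: Mueller-Hinton broth supplemented with 16 mg/liter 2,2'-bipyridyl to complex iron and induce iron uptake systems. Read-out: MIC.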

[6] = system: Escherichia coli; assay: Antibacterial activity against Escherichia coli isolate 210737 after 18 hrs in presence of BPL by CLSI broth microdilution method; details: isolate 210737, 18 h; how it was run: as §1
[7] = system: Escherichia coli; assay: Selectivity index, ratio of MIC for against Escherichia coli isolate 210737 to MIC for Escherichia coli isolate 210737 in presence of BPL
[8] = system: Escherichia coli; assay: Antibacterial activity against extended-spectrum beta-lactamase producing Escherichia coli isolate 212648 after 18 hrs in presence of BPL by CLSI broth microdilution method; details: isolate 212648, 18 h; how it was run: as §1
[9] = system: Escherichia coli; assay: Selectivity index, ratio of MIC for against extended-spectrum beta-lactamase producing Escherichia coli isolate 212648 to MIC for extended-spectrum beta-lactamase producing Escherichia coli isolate 212648 in presence of BPL
[10] = system: Escherichia coli; assay: Antibacterial activity against extended-spectrum beta-lactamase producing Escherichia coli isolate 209285 after 18 hrs by CLSI broth microdilution method; details: isolate 209285, 18 h
[11] = system: Escherichia coli; assay: Antibacterial activity against extended-spectrum beta-lactamase producing Escherichia coli isolate 209285 after 18 hrs in presence of BPL by CLSI broth microdilution method; details: isolate 209285, 18 h; how it was run: as §1
[12] = system: Escherichia coli; assay: Selectivity index, ratio of MIC for against extended-spectrum beta-lactamase producing Escherichia coli isolate 209285 to MIC for extended-spectrum beta-lactamase producing Escherichia coli isolate 209285 in presence of BPL
[13] = system: Escherichia coli; assay: Antibacterial activity against extended-spectrum beta-lactamase producing Escherichia coli isolate 106342 after 18 hrs by CLSI broth microdilution method; details: isolate 106342, 18 h
[14] = system: Escherichia coli; assay: Antibacterial activity against extended-spectrum beta-lactamase producing Escherichia coli isolate 106342 after 18 hrs in presence of BPL by CLSI broth microdilution method; details: isolate 106342, 18 h; how it was run: as §1
[15] = system: Escherichia coli; assay: Selectivity index, ratio of MIC for against extended-spectrum beta-lactamase producing Escherichia coli isolate 106342 to MIC for extended-spectrum beta-lactamase producing Escherichia coli isolate 106342 in presence of BPL
[16] = system: Klebsiella pneumoniae; assay: Antibacterial activity against KPC-2 producing Klebsiella pneumoniae isolate 212423 after 18 hrs by CLSI broth microdilution method; details: isolate 212423, 18 h
[17] = system: Klebsiella pneumoniae; assay: Antibacterial activity against KPC-2 producing Klebsiella pneumoniae isolate 212423 after 18 hrs in presence of BPL by CLSI broth microdilution method; details: isolate 212423, 18 h; how it was run: as §1
[18] = system: Klebsiella pneumoniae; assay: Selectivity index, ratio of MIC for against KPC-2 producing Klebsiella pneumoniae isolate 212423 to MIC for against KPC-2 producing Klebsiella pneumoniae isolate 212423 in presence of BPL
[19] = system: Klebsiella pneumoniae; assay: Antibacterial activity against KPC-2 producing Klebsiella pneumoniae isolate 209632 after 18 hrs by CLSI broth microdilution method; details: isolate 209632, 18 h
[20] = system: Klebsiella pneumoniae; assay: Antibacterial activity against KPC-2 producing Klebsiella pneumoniae isolate 209632 after 18 hrs in presence of BPL by CLSI broth microdilution method; details: isolate 209632, 18 h; how it was run: as §1
[21] = system: Klebsiella pneumoniae; assay: Selectivity index, ratio of MIC for against KPC-2 producing Klebsiella pneumoniae isolate 209632 to MIC for against KPC-2 producing Klebsiella pneumoniae isolate 209632 in presence of BPL
[22] = system: Klebsiella pneumoniae; assay: Antibacterial activity against KPC-2 producing Klebsiella pneumoniae isolate 209735 after 18 hrs by CLSI broth microdilution method; details: isolate 209735, 18 h
[23] = system: Klebsiella pneumoniae; assay: Antibacterial activity against KPC-2 producing Klebsiella pneumoniae isolate 209735 after 18 hrs in presence of BPL by CLSI broth microdilution method; details: isolate 209735, 18 h; how it was run: as §1
[24] = system: Klebsiella pneumoniae; assay: Selectivity index, ratio of MIC for against KPC-2 producing Klebsiella pneumoniae isolate 209735 to MIC for against KPC-2 producing Klebsiella pneumoniae isolate 209735 in presence of BPL
[25] = system: Klebsiella pneumoniae; assay: Antibacterial activity against KPC-2 producing Klebsiella pneumoniae isolate 212232 after 18 hrs by CLSI broth microdilution method; details: isolate 212232, 18 h
[26] = system: Klebsiella pneumoniae; assay: Antibacterial activity against KPC-2 producing Klebsiella pneumoniae isolate 212232 after 18 hrs in presence of BPL by CLSI broth microdilution method; details: isolate 212232, 18 h; how it was run: as §1
[27] = system: Klebsiella pneumoniae; assay: Selectivity index, ratio of MIC for against KPC-2 producing Klebsiella pneumoniae isolate 212232 to MIC for against KPC-2 producing Klebsiella pneumoniae isolate 212232 in presence of BPL
[28] = system: Klebsiella pneumoniae; assay: Antibacterial activity against KPC-2 producing Klebsiella pneumoniae isolate 212229 after 18 hrs by CLSI broth microdilution method; details: isolate 212229, 18 h
[29] = system: Klebsiella pneumoniae; assay: Antibacterial activity against KPC-2 producing Klebsiella pneumoniae isolate 212229 after 18 hrs in presence of BPL by CLSI broth microdilution method; details: isolate 212229, 18 h; how it was run: as §1
[30] = system: Klebsiella pneumoniae; assay: Selectivity index, ratio of MIC for against KPC-2 producing Klebsiella pneumoniae isolate 212229 to MIC for against KPC-2 producing Klebsiella pneumoniae isolate 212229 in presence of BPL
[31] = system: Pseudomonas aeruginosa; assay: Antibacterial activity against IMP-4 producing Pseudomonas aeruginosa isolate 212886 after 18 hrs by CLSI broth microdilution method; details: isolate 212886, 18 h
[32] = system: Pseudomonas aeruginosa; assay: Antibacterial activity against IMP-4 producing Pseudomonas aeruginosa isolate 212886 after 18 hrs in presence of BPL by CLSI broth microdilution method; details: isolate 212886, 18 h; how it was run: as §1
[33] = system: Pseudomonas aeruginosa; assay: Selectivity index, ratio of MIC for against IMP-4 producing Pseudomonas aeruginosa isolate 212886 to MIC for against IMP-4 producing Pseudomonas aeruginosa isolate 212886 in presence of BPL
[34] = system: Pseudomonas aeruginosa; assay: Antibacterial activity against IMP-4 producing Pseudomonas aeruginosa isolate 209471 after 18 hrs by CLSI broth microdilution method; details: isolate 209471, 18 h
[35] = system: Pseudomonas aeruginosa; assay: Antibacterial activity against IMP-4 producing Pseudomonas aeruginosa isolate 209471 after 18 hrs in presence of BPL by CLSI broth microdilution method; details: isolate 209471, 18 h; how it was run: as §1
[36] = system: Pseudomonas aeruginosa; assay: Selectivity index, ratio of MIC for against IMP-4 producing Pseudomonas aeruginosa isolate 209471 to MIC for against IMP-4 producing Pseudomonas aeruginosa isolate 209471 in presence of BPL
[37] = system: Pseudomonas aeruginosa; assay: Antibacterial activity against IMP-4 producing Pseudomonas aeruginosa isolate 208247 after 18 hrs by CLSI broth microdilution method; details: isolate 208247, 18 h
[38] = system: Pseudomonas aeruginosa; assay: Antibacterial activity against IMP-4 producing Pseudomonas aeruginosa isolate 208247 after 18 hrs in presence of BPL by CLSI broth microdilution method; details: isolate 208247, 18 h; how it was run: as §1
[39] = system: Pseudomonas aeruginosa; assay: Selectivity index, ratio of MIC for against IMP-4 producing Pseudomonas aeruginosa isolate 208247 to MIC for against IMP-4 producing Pseudomonas aeruginosa isolate 208247 in presence of BPL
[40] = system: Pseudomonas aeruginosa; assay: Antibacterial activity against IMP-4 producing Pseudomonas aeruginosa isolate 209321 after 18 hrs by CLSI broth microdilution method; details: isolate 209321, 18 h
[41] = system: Pseudomonas aeruginosa; assay: Antibacterial activity against IMP-4 producing Pseudomonas aeruginosa isolate 209321 after 18 hrs in presence of BPL by CLSI broth microdilution method; details: isolate 209321, 18 h; how it was run: as §1
[42] = system: Pseudomonas aeruginosa; assay: Selectivity index, ratio of MIC for against IMP-4 producing Pseudomonas aeruginosa isolate 209321 to MIC for against IMP-4 producing Pseudomonas aeruginosa isolate 209321 in presence of BPL
[43] = system: Pseudomonas aeruginosa; assay: Antibacterial activity against IMP-4 producing Pseudomonas aeruginosa isolate 207272 after 18 hrs by CLSI broth microdilution method; details: isolate 207272, 18 h
[44] = system: Pseudomonas aeruginosa; assay: Antibacterial activity against IMP-4 producing Pseudomonas aeruginosa isolate 207272 after 18 hrs in presence of BPL by CLSI broth microdilution method; details: isolate 207272, 18 h; how it was run: as §1
[45] = system: Pseudomonas aeruginosa; assay: Selectivity index, ratio of MIC for against IMP-4 producing Pseudomonas aeruginosa isolate 207272 to MIC for against IMP-4 producing Pseudomonas aeruginosa isolate 207272 in presence of BPL

CC(C)C(O/N=C(\C(=O)N[C@@H]1C(=O)N(S(=O)(=O)O)[C@@H]1COS(=O)(=O)O)c1csc(N)n1)c1cc(=O)c(O)cn1O (stereo not given in full)
MIC [1]: 8 µg/mL (≈ 12.8 µM)
Selectivity Index [2]: 4
MIC [3]: 2 µg/mL (≈ 3.19 µM)
MIC [4]: 8 µg/mL (≈ 12.8 µM)
MIC [5]: 2 µg/mL
MIC [6]: 2 µg/mL
Selectivity Index [7]: 1
MIC [8]: 2 µg/mL
Selectivity Index [9]: 4
MIC [10]: 8 µg/mL (≈ 12.8 µM)
MIC [11]: 4 µg/mL
Selectivity Index [12]: 2
MIC [13]: 8 µg/mL (≈ 12.8 µM)
MIC [14]: 4 µg/mL
Selectivity Index [15]: 2
MIC [16]: 2 µg/mL (≈ 3.19 µM)
MIC [17]: 0.5 µg/mL
Selectivity Index [18]: 4
MIC [19]: 0.5 µg/mL (≈ 0.798 µM)
MIC [20]: 0.125 µg/mL
Selectivity Index [21]: 4
MIC [22]: 2 µg/mL (≈ 3.19 µM)
MIC [23]: 0.25 µg/mL
Selectivity Index [24]: 8
MIC [25]: 2 µg/mL (≈ 3.19 µM)
MIC [26]: 0.125 µg/mL
Selectivity Index [27]: 16
MIC [28]: 1 µg/mL (≈ 1.6 µM)
MIC [29]: 0.25 µg/mL
Selectivity Index [30]: 4
MIC [31]: > 64 µg/mL
MIC [32]: 32 µg/mL
Selectivity Index [33]: >2
MIC [34]: 32 µg/mL (≈ 51.1 µM)
MIC [35]: 32 µg/mL
Selectivity Index [36]: 1
MIC [37]: 32 µg/mL (≈ 51.1 µM)
MIC [38]: 32 µg/mL
Selectivity Index [39]: 1
MIC [40]: 32 µg/mL (≈ 51.1 µM)
MIC [41]: 32 µg/mL
Selectivity Index [42]: 1
MIC [43]: 32 µg/mL (≈ 51.1 µM)
MIC [44]: 32 µg/mL
Selectivity Index [45]: 1

COC[C@@H]1[C@H](NC(=O)/C(=N\OC(c2cc(=O)c(O)cn2O)C(C)C)c2csc(N)n2)C(=O)N1S(=O)(=O)O (stereo not given in full)
MIC [1]: 1 µg/mL (≈ 1.78 µM)
Selectivity Index [2]: 2
MIC [3]: 0.5 µg/mL (≈ 0.892 µM)
MIC [4]: 0.5 µg/mL (≈ 0.892 µM)
MIC [5]: 0.25 µg/mL
MIC [6]: 0.5 µg/mL
Selectivity Index [7]: 1
MIC [8]: 0.25 µg/mL
Selectivity Index [9]: 4
MIC [10]: 0.5 µg/mL (≈ 0.892 µM)
MIC [11]: 0.125 µg/mL
Selectivity Index [12]: 4
MIC [13]: 0.5 µg/mL (≈ 0.892 µM)
MIC [14]: 0.25 µg/mL
Selectivity Index [15]: 2
MIC [16]: 0.5 µg/mL (≈ 0.892 µM)
MIC [17]: 0.25 µg/mL
Selectivity Index [18]: 2
MIC [19]: 4 µg/mL (≈ 7.14 µM)
MIC [20]: 1 µg/mL
Selectivity Index [21]: 4
MIC [22]: 16 µg/mL (≈ 28.5 µM)
MIC [23]: 4 µg/mL
Selectivity Index [24]: 4
MIC [25]: 4 µg/mL (≈ 7.14 µM)
MIC [26]: 0.5 µg/mL
Selectivity Index [27]: 8
MIC [28]: 0.5 µg/mL (≈ 0.892 µM)
MIC [29]: 0.125 µg/mL
Selectivity Index [30]: 4
MIC [31]: 16 µg/mL (≈ 28.5 µM)
MIC [32]: 16 µg/mL
Selectivity Index [33]: 1
MIC [34]: 16 µg/mL (≈ 28.5 µM)
MIC [35]: 8 µg/mL
Selectivity Index [36]: 2
MIC [37]: 8 µg/mL (≈ 14.3 µM)
MIC [38]: 8 µg/mL
Selectivity Index [39]: 1
MIC [40]: 16 µg/mL (≈ 28.5 µM)
MIC [41]: 16 µg/mL
Selectivity Index [42]: 1
MIC [43]: 8 µg/mL (≈ 14.3 µM)
MIC [44]: 8 µg/mL
Selectivity Index [45]: 1

From ChEMBL document CHEMBL4152188, “Design, synthesis and biological evaluation of C(4) substituted monobactams as antibacterial agents against multidrug-resistant Gram-negative bacteria” (Eur J Med Chem, 2018)
